# Assay results published in ChEMBL document CHEMBL3112444, “Synthesis and anticancer activity of focused compound libraries from the natural product lead, oroidin” (2014).
# Tested on: HT-29
# Assay: Cytotoxicity against human HT-29 cells assessed as growth inhibition after 72 hrs by MTT assay
# Format: functional
# Settings: HT-29, 72 h
# Summary of the method: (§1)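 Cells in logarithmic growth kept in DMEM with 10% FBS, 10 mM sodium bicarbonate, penicillin 100 IU/mL, glutamine 4 mM, at 37 °C under 5% CO2. Plated in duplicate at 2500–4000 cells/well. Compound (30 mM DMSO stock) added 24 h after plating. MTT read at 540 nm after 72 h exposure.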
row,Structure (SMILES),GI50 [µM]
1,O=C(NCc1ccc(-c2ccccc2)cc1)c1cc(Br)c(Br)[nH]1,3.4
2,O=C(NCc1ccc(Cl)cc1)c1cc(Br)c(Br)[nH]1,13
3,O=C(NCc1ccc(Cl)c(Cl)c1)c1cc(Br)c(Br)[nH]1,17

# Tested on: not listed separately
# Assay: Cytotoxicity against human BE(2)-C cells assessed as growth inhibition after 72 hrs by MTT assay
# Format: functional
# Settings: not given
# Summary of the method: as §1
row,Structure (SMILES),GI50 [µM]
1,O=C(NCc1ccc(-c2ccccc2)cc1)c1cc(Br)c(Br)[nH]1,4.2
2,O=C(NCc1ccc(Cl)cc1)c1cc(Br)c(Br)[nH]1,32
3,O=C(NCc1ccc(Cl)c(Cl)c1)c1cc(Br)c(Br)[nH]1,24

# Tested on: not listed separately
# Assay: Cytotoxicity against human H460 cells assessed as growth inhibition at 25 uM after 72 hrs by MTT assay relative to control
# Format: functional
# Settings: NCI-H460, 72 h, read-out: GI
# Summary of the method: as §1
row,Structure (SMILES),inhibition of growth at 25 µM [%]
1,O=C(NCc1ccc(-c2ccccc2)cc1)c1cc(Br)c(Br)[nH]1,61
2,O=C(NCc1ccc(Cl)cc1)c1cc(Br)c(Br)[nH]1,57
3,O=C(NCc1ccc(Cl)c(Cl)c1)c1cc(Br)c(Br)[nH]1,66

# Tested on: MCF7
# Assay: Cytotoxicity against human MCF7 cells assessed as growth inhibition after 72 hrs by MTT assay
# Format: functional
# Settings: MCF7, 72 h
# Summary of the method: as §1
row,Structure (SMILES),GI50 [µM]
1,O=C(NCc1ccc(-c2ccccc2)cc1)c1cc(Br)c(Br)[nH]1,3.1
2,O=C(NCc1ccc(Cl)cc1)c1cc(Br)c(Br)[nH]1,14
3,O=C(NCc1ccc(Cl)c(Cl)c1)c1cc(Br)c(Br)[nH]1,12

# Tested on: A-431
# Assay: Cytotoxicity against human A431 cells assessed as growth inhibition after 72 hrs by MTT assay
# Format: functional
# Settings: A-431, 72 h
# Summary of the method: as §1
row,Structure (SMILES),GI50 [µM]
1,O=C(NCc1ccc(-c2ccccc2)cc1)c1cc(Br)c(Br)[nH]1,3.7
2,O=C(NCc1ccc(Cl)cc1)c1cc(Br)c(Br)[nH]1,24
3,O=C(NCc1ccc(Cl)c(Cl)c1)c1cc(Br)c(Br)[nH]1,20

# Tested on: not listed separately
# Assay: Cytotoxicity against human MIA cells assessed as growth inhibition after 72 hrs by MTT assay
# Format: functional
# Settings: not given
# Summary of the method: as §1
row,Structure (SMILES),GI50 [µM]
1,O=C(NCc1ccc(-c2ccccc2)cc1)c1cc(Br)c(Br)[nH]1,3.4
2,O=C(NCc1ccc(Cl)cc1)c1cc(Br)c(Br)[nH]1,22
3,O=C(NCc1ccc(Cl)c(Cl)c1)c1cc(Br)c(Br)[nH]1,17

# Tested on: not listed separately
# Assay: Cytotoxicity against human SJ-G2 cells assessed as growth inhibition after 72 hrs by MTT assay
# Format: functional
# Settings: SJ-G2, 72 h
# Summary of the method: as §1
row,Structure (SMILES),GI50 [µM]
1,O=C(NCc1ccc(-c2ccccc2)cc1)c1cc(Br)c(Br)[nH]1,> 50
2,O=C(NCc1ccc(Cl)cc1)c1cc(Br)c(Br)[nH]1,28
3,O=C(NCc1ccc(Cl)c(Cl)c1)c1cc(Br)c(Br)[nH]1,18

# Tested on: not listed separately
# Assay: Cytotoxicity against human BE(2)-C cells assessed as growth inhibition at 25 uM after 72 hrs by MTT assay relative to control
# Format: functional
# Settings: read-out: GI
# Summary of the method: as §1
row,Structure (SMILES),inhibition of growth at 25 µM [%]
1,O=C(NCc1ccc(-c2ccccc2)cc1)c1cc(Br)c(Br)[nH]1,57
2,O=C(NCc1ccc(Cl)cc1)c1cc(Br)c(Br)[nH]1,24
3,O=C(NCc1ccc(Cl)c(Cl)c1)c1cc(Br)c(Br)[nH]1,44

# Tested on: A2780
# Assay: Cytotoxicity against human A2780 cells assessed as growth inhibition at 25 uM after 72 hrs by MTT assay relative to control
# Format: functional
# Settings: A2780, 72 h, read-out: GI
# Summary of the method: as §1
row,Structure (SMILES),inhibition of growth at 25 µM [%]
1,O=C(NCc1ccc(-c2ccccc2)cc1)c1cc(Br)c(Br)[nH]1,66
2,O=C(NCc1ccc(Cl)cc1)c1cc(Br)c(Br)[nH]1,86
3,O=C(NCc1ccc(Cl)c(Cl)c1)c1cc(Br)c(Br)[nH]1,90

# Tested on: A-431
# Assay: Cytotoxicity against human A431 cells assessed as growth inhibition at 25 uM after 72 hrs by MTT assay relative to control
# Format: functional
# Settings: A-431, 72 h, read-out: GI
# Summary of the method: as §1
row,Structure (SMILES),inhibition of growth at 25 µM [%]
1,O=C(NCc1ccc(-c2ccccc2)cc1)c1cc(Br)c(Br)[nH]1,90
2,O=C(NCc1ccc(Cl)cc1)c1cc(Br)c(Br)[nH]1,37
3,O=C(NCc1ccc(Cl)c(Cl)c1)c1cc(Br)c(Br)[nH]1,57

# Tested on: DU-145
# Assay: Cytotoxicity against human DU145 cells assessed as growth inhibition after 72 hrs by MTT assay
# Format: functional
# Settings: DU-145, 72 h
# Summary of the method: as §1
row,Structure (SMILES),GI50 [µM]
1,O=C(NCc1ccc(-c2ccccc2)cc1)c1cc(Br)c(Br)[nH]1,2.6
2,O=C(NCc1ccc(Cl)cc1)c1cc(Br)c(Br)[nH]1,27
3,O=C(NCc1ccc(Cl)c(Cl)c1)c1cc(Br)c(Br)[nH]1,20

# Tested on: not listed separately
# Assay: Cytotoxicity against human U87 cells assessed as growth inhibition at 25 uM after 72 hrs by MTT assay relative to control
# Format: functional, U-87MG ATCC
# Settings: U-87 MG, read-out: GI
# Summary of the method: as §1
row,Structure (SMILES),inhibition of growth at 25 µM [%]
1,O=C(NCc1ccc(-c2ccccc2)cc1)c1cc(Br)c(Br)[nH]1,58
2,O=C(NCc1ccc(Cl)cc1)c1cc(Br)c(Br)[nH]1,30
3,O=C(NCc1ccc(Cl)c(Cl)c1)c1cc(Br)c(Br)[nH]1,55

# Tested on: DU-145
# Assay: Cytotoxicity against human DU145 cells assessed as growth inhibition at 25 uM after 72 hrs by MTT assay relative to control
# Format: functional
# Settings: DU-145, 72 h, read-out: GI
# Summary of the method: as §1
row,Structure (SMILES),inhibition of growth at 25 µM [%]
1,O=C(NCc1ccc(-c2ccccc2)cc1)c1cc(Br)c(Br)[nH]1,64
2,O=C(NCc1ccc(Cl)cc1)c1cc(Br)c(Br)[nH]1,40
3,O=C(NCc1ccc(Cl)c(Cl)c1)c1cc(Br)c(Br)[nH]1,66

# Tested on: MCF7
# Assay: Cytotoxicity against human MCF7 cells assessed as growth inhibition at 25 uM after 72 hrs by MTT assay relative to control
# Format: functional
# Settings: MCF7, 72 h, read-out: GI
# Summary of the method: as §1
row,Structure (SMILES),inhibition of growth at 25 µM [%]
1,O=C(NCc1ccc(-c2ccccc2)cc1)c1cc(Br)c(Br)[nH]1,70
2,O=C(NCc1ccc(Cl)cc1)c1cc(Br)c(Br)[nH]1,> 100
3,O=C(NCc1ccc(Cl)c(Cl)c1)c1cc(Br)c(Br)[nH]1,> 100

# Tested on: not listed separately
# Assay: Cytotoxicity against mouse SMA cells assessed as growth inhibition at 25 uM after 72 hrs by MTT assay relative to control
# Format: functional
# Settings: read-out: GI
# Summary of the method: as §1
row,Structure (SMILES),inhibition of growth at 25 µM [%]
1,O=C(NCc1ccc(-c2ccccc2)cc1)c1cc(Br)c(Br)[nH]1,59
2,O=C(NCc1ccc(Cl)cc1)c1cc(Br)c(Br)[nH]1,79
3,O=C(NCc1ccc(Cl)c(Cl)c1)c1cc(Br)c(Br)[nH]1,84

# Tested on: not listed separately
# Assay: Cytotoxicity against human MIA cells assessed as growth inhibition at 25 uM after 72 hrs by MTT assay relative to control
# Format: functional
# Settings: read-out: GI
# Summary of the method: as §1
row,Structure (SMILES),inhibition of growth at 25 µM [%]
1,O=C(NCc1ccc(-c2ccccc2)cc1)c1cc(Br)c(Br)[nH]1,82
2,O=C(NCc1ccc(Cl)cc1)c1cc(Br)c(Br)[nH]1,63
3,O=C(NCc1ccc(Cl)c(Cl)c1)c1cc(Br)c(Br)[nH]1,77

# Tested on: HT-29
# Assay: Cytotoxicity against human HT-29 cells assessed as growth inhibition at 25 uM after 72 hrs by MTT assay relative to control
# Format: functional
# Settings: HT-29, 72 h, read-out: GI
# Summary of the method: as §1
row,Structure (SMILES),inhibition of growth at 25 µM [%]
1,O=C(NCc1ccc(-c2ccccc2)cc1)c1cc(Br)c(Br)[nH]1,78
2,O=C(NCc1ccc(Cl)cc1)c1cc(Br)c(Br)[nH]1,95
3,O=C(NCc1ccc(Cl)c(Cl)c1)c1cc(Br)c(Br)[nH]1,77

# Tested on: not listed separately
# Assay: Cytotoxicity against mouse SMA cells assessed as growth inhibition after 72 hrs by MTT assay
# Format: functional
# Settings: not given
# Summary of the method: as §1
row,Structure (SMILES),GI50 [µM]
1,O=C(NCc1ccc(-c2ccccc2)cc1)c1cc(Br)c(Br)[nH]1,17
2,O=C(NCc1ccc(Cl)cc1)c1cc(Br)c(Br)[nH]1,16
3,O=C(NCc1ccc(Cl)c(Cl)c1)c1cc(Br)c(Br)[nH]1,17

# Tested on: SW480
# Assay: Cytotoxicity against human SW480 cells assessed as growth inhibition after 72 hrs by MTT assay
# Format: functional
# Settings: SW480, 72 h
# Summary of the method: as §1
row,Structure (SMILES),GI50 [µM]
1,O=C(NCc1ccc(-c2ccccc2)cc1)c1cc(Br)c(Br)[nH]1,2.4
2,O=C(NCc1ccc(Cl)cc1)c1cc(Br)c(Br)[nH]1,36
3,O=C(NCc1ccc(Cl)c(Cl)c1)c1cc(Br)c(Br)[nH]1,33

# Tested on: SW480
# Assay: Cytotoxicity against human SW480 cells assessed as growth inhibition at 25 uM after 72 hrs by MTT assay relative to control
# Format: functional
# Settings: SW480, 72 h, read-out: GI
# Summary of the method: as §1
row,Structure (SMILES),inhibition of growth at 25 µM [%]
1,O=C(NCc1ccc(-c2ccccc2)cc1)c1cc(Br)c(Br)[nH]1,97
2,O=C(NCc1ccc(Cl)cc1)c1cc(Br)c(Br)[nH]1,11
3,O=C(NCc1ccc(Cl)c(Cl)c1)c1cc(Br)c(Br)[nH]1,22

# Tested on: A2780
# Assay: Cytotoxicity against human A2780 cells assessed as growth inhibition after 72 hrs by MTT assay
# Format: functional
# Settings: A2780, 72 h
# Summary of the method: as §1
row,Structure (SMILES),GI50 [µM]
1,O=C(NCc1ccc(-c2ccccc2)cc1)c1cc(Br)c(Br)[nH]1,6.4
2,O=C(NCc1ccc(Cl)cc1)c1cc(Br)c(Br)[nH]1,13
3,O=C(NCc1ccc(Cl)c(Cl)c1)c1cc(Br)c(Br)[nH]1,15

# Tested on: not listed separately
# Assay: Cytotoxicity against human U87 cells assessed as growth inhibition after 72 hrs by MTT assay
# Format: functional, U-87MG ATCC
# Settings: U-87 MG
# Summary of the method: as §1
row,Structure (SMILES),GI50 [µM]
1,O=C(NCc1ccc(-c2ccccc2)cc1)c1cc(Br)c(Br)[nH]1,> 50
2,O=C(NCc1ccc(Cl)cc1)c1cc(Br)c(Br)[nH]1,34
3,O=C(NCc1ccc(Cl)c(Cl)c1)c1cc(Br)c(Br)[nH]1,27

# Tested on: not listed separately
# Assay: Cytotoxicity against human SJ-G2 cells assessed as growth inhibition at 25 uM after 72 hrs by MTT assay relative to control
# Format: functional
# Settings: SJ-G2, 72 h, read-out: GI
# Summary of the method: as §1
row,Structure (SMILES),inhibition of growth at 25 µM [%]
1,O=C(NCc1ccc(-c2ccccc2)cc1)c1cc(Br)c(Br)[nH]1,17
2,O=C(NCc1ccc(Cl)cc1)c1cc(Br)c(Br)[nH]1,42
3,O=C(NCc1ccc(Cl)c(Cl)c1)c1cc(Br)c(Br)[nH]1,70

# Tested on: not listed separately
# Assay: Cytotoxicity against human H460 cells assessed as growth inhibition after 72 hrs by MTT assay
# Format: functional
# Settings: NCI-H460, 72 h
# Summary of the method: as §1
row,Structure (SMILES),GI50 [µM]
1,O=C(NCc1ccc(-c2ccccc2)cc1)c1cc(Br)c(Br)[nH]1,21
2,O=C(NCc1ccc(Cl)cc1)c1cc(Br)c(Br)[nH]1,28
3,O=C(NCc1ccc(Cl)c(Cl)c1)c1cc(Br)c(Br)[nH]1,19
